In ChEMBL document CHEMBL2434917, “Synthesis and anticancer activity of some novel 2-phenazinamine derivatives” (Eur J Med Chem, 2013):

Experiments:
HCT-116 = assay: Cytotoxicity against human HCT116 cells after 48 hrs by MTT assay; assay type: functional, cell-based; conditions: HCT-116, 48 h
Summary of the method: (§1)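 Cells were kept in RPMI-1640 with 10% FBS, streptomycin and penicillin at 37 °C under 5% CO2. They were seeded at 5000/well and left 24 h, then exposed 48 h to compound (DMSO stock diluted in medium, DMSO ≤0.2%) at final 0.16, 0.63, 2.5, 10, 40 and 160 μM. MTT was added (10% v/v of 5 mg/ml) for 4 h, formazan was dissolved in DMSO and A490 read. IC50 came from the viability-versus-dose plot against control, with three repeats.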

K562 [1] = assay: Cytotoxicity against human K562 cells after 48 hrs by MTT assay; assay type: functional, cell-based; conditions: K562, 48 h; summary of the method: as §1
HepG2 [2] = assay: Cytotoxicity against human HepG2 cells after 48 hrs by MTT assay; assay type: functional, cell-based; conditions: HepG2, 48 h; summary of the method: as §1
MCF7 [3] = assay: Cytotoxicity against human MCF7 cells after 48 hrs by MTT assay; assay type: functional, cell-based; conditions: MCF7, 48 h; summary of the method: as §1
HEK-293T = assay: Cytotoxicity against human 293T cells after 48 hrs by MTT assay; assay type: cell-based; summary of the method: as §1
MGC-803 = assay: Cytotoxicity against human MGC803 cells after 48 hrs by MTT assay; assay type: functional, cell-based; conditions: MGC-803, 48 h; summary of the method: as §1
K562 [4] = assay: Ratio of cisplatin IC50 to compound IC50 for human K562 cells; assay type: functional
HepG2 [5] = assay: Ratio of cisplatin IC50 to compound IC50 for human HepG2 cells; assay type: functional
HepG2 [6] = assay: Induction apoptosis in human HepG2 cells assessed as late apoptosis or necrosis cells level at 50 uM after 24 hrs using Annexin V-FITC and propidium iodide staining by flow cytometry analysis (reference value: 5.7%); assay type: functional
HepG2 [7] = assay: Induction apoptosis in human HepG2 cells assessed as apoptotic cells level at 50 uM after 24 hrs using Annexin V-FITC and propidium iodide staining by flow cytometry analysis (reference value: 8.3%); assay type: functional
MCF7 [8] = assay: Ratio of cisplatin IC50 to compound IC50 for human MCF7 cells; assay type: functional

Row | Structure (SMILES) | IC50 (HCT-116) | IC50 (K562 [1]) | IC50 (HepG2 [2]) | IC50 (MCF7 [3]) | IC50 (HEK-293T) | IC50 (MGC-803) | Ratio IC50 (K562 [4]) | Ratio IC50 (HepG2 [5]) | Activity (HepG2 [6]) | Activity (HepG2 [7]) | Ratio IC50 (MCF7 [8])
1 | CC(=O)Nc1ccc2nc3ccccc3nc2c1 | > 160 µM | 49.2 µM | > 160 µM | 82.6 µM | > 160 µM | 93.1 µM | 1.1 | – | – | – | –
2 | O=C(Nc1ccc2nc3ccccc3nc2c1)c1ccccc1 | 28.2 µM | > 160 µM | > 160 µM | > 160 µM | > 160 µM | > 160 µM | – | – | – | – | –
3 | O=C(Nc1ccc2nc3ccccc3nc2c1)c1cccc2ccccc12 | 131 µM | 61.2 µM | 44.2 µM | 30.1 µM | > 160 µM | 87.9 µM | – | – | – | – | –
4 | O=C(Nc1ccc2nc3ccccc3nc2c1)c1ccco1 | 86.6 µM | – | 52.2 µM | 28.8 µM | > 160 µM | – | – | – | – | – | –
5 | O=C(Nc1ccc2nc3ccccc3nc2c1)c1cccs1 | 68.1 µM | > 160 µM | > 160 µM | > 160 µM | > 160 µM | > 160 µM | – | – | – | – | –
6 | O=C(Cc1cccs1)Nc1ccc2nc3ccccc3nc2c1 | 95.6 µM | – | > 160 µM | > 160 µM | > 160 µM | – | – | – | – | – | –
7 | CCOC(=O)Nc1ccc2nc3ccccc3nc2c1 | > 160 µM | > 160 µM | 15.2 µM | 46.1 µM | > 160 µM | > 160 µM | – | 1.2 | – | – | –
8 | O=C(CCCl)Nc1ccc2nc3ccccc3nc2c1 | 141 µM | 74.5 µM | > 160 µM | 37.6 µM | > 160 µM | 59.5 µM | – | – | – | – | –
9 | O=S(=O)(Nc1ccc2nc3ccccc3nc2c1)c1ccccc1 | > 160 µM | > 160 µM | > 160 µM | > 160 µM | > 160 µM | > 160 µM | – | – | – | – | –
10 | CN(C)C(=O)Nc1ccc2nc3ccccc3nc2c1 | 144 µM | – | > 160 µM | 35.1 µM | > 160 µM | – | – | – | – | – | –
11 | CCC(=O)Nc1ccc2nc3ccccc3nc2c1 | 18.9 µM | 57.7 µM | > 160 µM | 40.7 µM | > 160 µM | 63.9 µM | – | – | – | – | –
12 | CCCC(=O)Nc1ccc2nc3ccccc3nc2c1 | 62.3 µM | > 160 µM | > 160 µM | 68.8 µM | 110 µM | 43.5 µM | – | – | – | – | –
13 | O=C(Cc1ccccc1)Nc1ccc2nc3ccccc3nc2c1 | > 160 µM | > 160 µM | > 160 µM | > 160 µM | > 160 µM | > 160 µM | – | – | – | – | –
14 | O=C(Nc1ccc2nc3ccccc3nc2c1)c1ccccc1Cl | 91.9 µM | 33.4 µM | 16.5 µM | > 160 µM | > 160 µM | > 160 µM | 1.7 | 1.1 | 20.5% | 36.1% | –
15 | O=C(Nc1ccc2nc3ccccc3nc2c1)c1cccc(Cl)c1 | > 160 µM | > 160 µM | > 160 µM | > 160 µM | > 160 µM | > 160 µM | – | – | – | – | –
16 | Cc1ccc(C(=O)Nc2ccc3nc4ccccc4nc3c2)cc1 | > 160 µM | > 160 µM | > 160 µM | > 160 µM | > 160 µM | > 160 µM | – | – | – | – | –
17 | Cc1ccccc1C(=O)Nc1ccc2nc3ccccc3nc2c1 | > 160 µM | > 160 µM | > 160 µM | 11.6 µM | > 160 µM | 27.2 µM | – | – | – | – | 2.4
18 | Cc1cccc(C(=O)Nc2ccc3nc4ccccc4nc3c2)c1 | > 160 µM | > 160 µM | 16.7 µM | > 160 µM | 56.2 µM | 89 µM | – | 1.1 | – | – | –
19 | COc1ccc(C(=O)Nc2ccc3nc4ccccc4nc3c2)cc1 | > 160 µM | > 160 µM | > 160 µM | > 160 µM | > 160 µM | 50.1 µM | – | – | – | – | –
20 | O=C(Nc1ccc2nc3ccccc3nc2c1)C1CCCCC1 | > 160 µM | 78.9 µM | > 160 µM | 137 µM | > 160 µM | 67.1 µM | – | – | – | – | –
21 | O=C(CCC1CCCC1)Nc1ccc2nc3ccccc3nc2c1 | > 160 µM | 157 µM | > 160 µM | > 160 µM | > 160 µM | 122 µM | – | – | – | – | –
